In ChEMBL document CHEMBL4808196, “Dual Bcl-XL /Bcl-2 inhibitors discovered from DNA-encoded libraries using a fragment pairing strategy” (Bioorg Med Chem, 2021):
The source made the active and inactive calls. No cut-off for these calls is given here.

Columns and labels:
Bcl-2-like protein 1 [1] = molecular target: T1, Bcl-2-like protein 1 (Homo sapiens, UniProt Q07817); test: Competitive binding affinity to Bcl-XL (unknown origin) using ABT-199 by western blot based pull down assay
Bcl-2-like protein 1 [2] = molecular target: T1, Bcl-2-like protein 1; test: Binding affinity to Bcl-xl (unknown origin) measured by surface plasmon resonance based pull down assay
Method in brief: (§1)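 Biotinylated ligand (2800 RU) immobilised on a streptavidin SPR chip. Bcl protein in HBS-EP running buffer injected at 0.5, 0.25, 0.125 and 0.062 µM. Association 120 s, dissociation 240 s, 30 µl/min, 25 C. Surface regenerated with a 5 s pulse of 10 mM NaOH. KD estimated by kinetic fitting.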

Bcl-2-like protein 1 [3] = molecular target: T1, Bcl-2-like protein 1; test: Binding affinity to Bcl-XL (unknown origin) using Bim peptide by surface plasmon resonance-based competition assay
Method in brief: (§2)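 SPR competition on a streptavidin chip carrying 2800 RU biotinylated ligand. Flowed 0.5 µM Bcl-XL alone or premixed with 1.0 µM native BH3 peptide: Bim 26mer or Puma 25mer. Binding responses compared.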

[4] = molecular target: Induced myeloid leukemia cell differentiation protein Mcl-1 (Homo sapiens, UniProt Q07820); test: Binding affinity to Mcl-1 (unknown origin) measured by surface plasmon resonance based pull down assay; method in brief: as §1
K562 = test: Cytotoxicity against human K562 cells assessed as cell survival measured after 72 hrs by MTT assay; assay type: cell-based; conditions: K562, 72 h
Method in brief: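 MTT viability assay: 10^4 cells/well seeded and held overnight at 37 C, 5% CO2 (K562 in IMDM with 10% FCS). Serially diluted compounds added for 72 h of exposure. MTT added at 0.3 mg/ml final for 4 h at 37 C. Formazan dissolved in 10% SDS/0.01 N HCl, absorbance read at 560/690 nm. EC50 from concentration–response plot.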

Bcl-2-like protein 1 [5] = molecular target: T1, Bcl-2-like protein 1; test: Binding affinity to Bcl-XL (unknown origin) using puma peptide by surface plasmon resonance-based competition assay; conditions: dose 1.0 µM; method in brief: as §2
[6] = molecular target: Apoptosis regulator Bcl-2 (Homo sapiens, UniProt P10415); test: Binding affinity to Bcl-2 (unknown origin) measured by surface plasmon resonance based […]; method in brief: as §1
Bcl-2-like protein 1 [7] = molecular target: T1, Bcl-2-like protein 1; test: Binding affinity to recombinant Bcl-XL (unknown origin) premixed with human HeLa cell lysate incubated for 1 hr by SDS PAGE Western blot based pull down assay; assay type: subcellular
Method in brief: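 Streptavidin magnetic beads loaded with 100 µM biotinylated compound in PBS-T for 30 min, washed, then equilibrated in HBS-EP. His-tagged recombinant Bcl-XL (0.2 µM) spiked into 10 µg HeLa lysate and incubated with beads for 1 h with rotation. Three washes, heat elution in SDS buffer (95 C, 5 min), SDS-PAGE, anti-His western blot.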

T1 sequence (Q07817 whole entry): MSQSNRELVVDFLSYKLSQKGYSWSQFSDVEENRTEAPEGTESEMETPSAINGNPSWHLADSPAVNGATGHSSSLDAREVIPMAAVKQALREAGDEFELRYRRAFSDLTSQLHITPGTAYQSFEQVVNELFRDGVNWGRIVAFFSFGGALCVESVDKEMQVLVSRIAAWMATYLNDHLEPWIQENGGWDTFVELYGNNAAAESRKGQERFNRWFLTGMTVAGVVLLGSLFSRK
Chain of Apoptosis regulator Bcl-2 (P10415 whole entry): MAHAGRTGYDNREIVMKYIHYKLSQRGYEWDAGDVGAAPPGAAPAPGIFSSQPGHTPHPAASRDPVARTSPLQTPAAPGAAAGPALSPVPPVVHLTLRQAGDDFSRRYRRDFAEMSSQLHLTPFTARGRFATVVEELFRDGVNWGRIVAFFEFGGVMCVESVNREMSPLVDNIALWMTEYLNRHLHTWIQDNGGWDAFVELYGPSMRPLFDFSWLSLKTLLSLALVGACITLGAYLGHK
Chain of Induced myeloid leukemia cell differentiation protein Mcl-1 (Q07820 whole entry): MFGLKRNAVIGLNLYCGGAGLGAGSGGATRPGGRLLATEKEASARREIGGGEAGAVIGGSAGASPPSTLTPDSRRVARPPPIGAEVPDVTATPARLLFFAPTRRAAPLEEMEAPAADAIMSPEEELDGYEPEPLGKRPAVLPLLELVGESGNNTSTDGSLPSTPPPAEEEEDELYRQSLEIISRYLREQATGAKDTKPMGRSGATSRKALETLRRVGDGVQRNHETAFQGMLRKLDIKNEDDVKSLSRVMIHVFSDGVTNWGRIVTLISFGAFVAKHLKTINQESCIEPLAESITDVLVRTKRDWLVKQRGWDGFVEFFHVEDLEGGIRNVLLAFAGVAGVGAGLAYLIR

`CC(C)C(NC1=NS(=O)(=O)c2ccccc21)C(=O)NCC(NC(=O)C1(NC(=O)COc2ccccc2-c2n[nH]c3ccc(Cl)cc23)CC1)C(=O)NC(=O)CCCCC[C@@H]1SC[C@@H]2NC(=O)N[C@@H]21` (some centres undefined) was tested, and the Activity (Bcl-2-like protein 1 [1]) was “Active”, the Kd (Bcl-2-like protein 1 [2]) was 96 nM and the Activity (Bcl-2-like protein 1 [3]) was “Active”. For the same compound, the Kd [4] was 1240 nM, the EC50 (K562) was 1720 nM and the Activity (Bcl-2-like protein 1 [5]) was “Active”. For the same compound, the Kd [6] was 21 nM and the Activity (Bcl-2-like protein 1 [7]) was “Active”.

`CC1(C)CCC(CN2CCN(c3ccc(C(=O)NS(=O)(=O)c4ccc(NCC5CCOCC5)c([N+](=O)[O-])c4)c(Oc4cnc5[nH]ccc5c4)c3)CC2)=C(c2ccc(Cl)cc2)C1` [VENETOCLAX] gave an EC50 (K562) of 2100 nM.
